Test results reported in ChEMBL document CHEMBL1151448, “Comparative antianaerobic activities of doripenem determined by MIC and time-kill analysis” (2008).
Converted amounts (≈) assume the structure as drawn. The source made the active and inactive calls. The rule behind the calls is not given here.

How the values were obtained:
Prevotella nigrescens = assay: Antimicrobial activity against beta lactamase-positive Prevotella nigrescens isolated from intra-abdominal infection and pelvic inflammatory disease patients after 48 hrs by agar dilution method; assay type: functional
Summary of the method: (§1)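 CLSI agar dilution on brucella blood agar supplemented with laked sheep blood, hemin and vitamin K. Inocula of about 1 × 10^5 CFU/spot were applied by Steers replicator, and plates were incubated 48 h at 35°C in an anaerobic glove box. MIC was the concentration giving marked growth reduction versus the anaerobic control plate. QC strains were included each run, and β-lactamase was detected by Cefinase disk.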

Clostridium perfringens [1] = assay: Antimicrobial activity against Clostridium perfringens isolated from intra-abdominal infection and pelvic inflammatory disease patients after 48 hrs by agar dilution method; assay type: functional
Summary of the method: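 CLSI agar dilution on brucella blood agar supplemented with laked sheep blood, hemin and vitamin K. Inoculum about 1 × 10^5 CFU/spot, applied by Steers replicator. Plates incubated 48 h at 35°C in an anaerobic glove box. MIC is the concentration giving marked growth reduction versus the anaerobic control plate. Standard QC strains included in each run.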

Fusobacterium nucleatum = assay: Antimicrobial activity against beta lactamase-positive Fusobacterium nucleatum isolated from intra-abdominal infection and pelvic inflammatory disease patients after 48 hrs by time kill analysis; assay type: functional
Summary of the method: (§2)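 The MIC was read by inspecting macrodilution time-kill tubes. Vials held prereduced brucella broth with 5% laked horse blood cells, hemin 5 μg/ml and vitamin K1 1 μg/ml. Final inoculum was 10^6–10^7 CFU/ml, prepared inside the anaerobe chamber. Vials were incubated 48 h at 35°C in a shaking water bath.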

Prevotella bivia = assay: Antimicrobial activity against beta lactamase-positive Prevotella bivia isolated from intra-abdominal infection and pelvic inflammatory disease patients after 48 hrs by agar dilution method; assay type: functional; summary of the method: as §1
Clostridioides difficile [2] = assay: Bactericidal activity against Clostridium difficile isolated from intra-abdominal infection and pelvic inflammatory disease patients assessed as 99.9% bacterial killing at 2 times MIC after 48 hrs by time kill analysis; assay type: functional, organism-based
Summary of the method: (§3)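 Macrodilution time-kill in prereduced brucella broth with 5% laked horse blood, hemin 5 μg/ml and vitamin K1 1 μg/ml, at final inoculum 10^6–10^7 CFU/ml. […] Viable counts were taken at 6, 12, 24 and 48 h on plates incubated 48 h anaerobically. 99.9% kill was taken as bactericidal.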

Finegoldia magna [3] = assay: Bactericidal activity against beta lactamase-positive Finegoldia magna isolated from intra-abdominal infection and pelvic inflammatory disease patients assessed as 99.9% bacterial killing at 2 times MIC after 48 hrs by time kill analysis; assay type: functional, organism-based; summary of the method: as §3
Thomasclavelia ramosa = assay: Antimicrobial activity against Clostridium ramosum isolated from intra-abdominal infection and pelvic inflammatory disease patients after 48 hrs by agar dilution method; assay type: functional; summary of the method: as §1
Prevotella intermedia [4] = assay: Antimicrobial activity against beta lactamase-positive Prevotella intermedia isolated from intra-abdominal infection and pelvic inflammatory disease patients after 48 hrs by agar dilution method; assay type: functional; summary of the method: as §1
[5] = system: Enterocloster clostridioformis; assay: Antimicrobial activity against Clostridium clostridioforme isolated from intra-abdominal infection and pelvic inflammatory disease patients after 48 hrs by agar dilution method; assay type: functional; summary of the method: as §1
[6] = system: Peptoniphilus asaccharolyticus; assay: Antimicrobial activity against Peptoniphilus asaccharolyticus isolated from intra-abdominal infection and pelvic inflammatory disease patients after 48 hrs by agar dilution method; assay type: functional; summary of the method: as §1
Phocaeicola vulgatus = assay: Antimicrobial activity against beta lactamase-positive Bacteroides vulgatus isolated from intra-abdominal infection and pelvic inflammatory disease patients after 48 hrs by agar dilution method; assay type: functional; summary of the method: as §1
Porphyromonas gingivalis = assay: Antimicrobial activity against Porphyromonas gingivalis isolated from intra-abdominal infection and pelvic inflammatory disease patients after 48 hrs by agar dilution method; assay type: functional; summary of the method: as §1
Prevotella intermedia [7] = assay: Antimicrobial activity against beta lactamase-positive Prevotella intermedia isolated from intra-abdominal infection and pelvic inflammatory disease patients after 48 hrs by time kill analysis; assay type: functional; summary of the method: as §2
Fusobacterium varium = assay: Antimicrobial activity against Fusobacterium varium isolated from intra-abdominal infection and pelvic inflammatory disease patients after 48 hrs by agar dilution method; assay type: functional; summary of the method: as §1
[8] = system: Paraclostridium bifermentans; assay: Antimicrobial activity against Clostridium bifermentans isolated from intra-abdominal infection and pelvic inflammatory disease patients after 48 hrs by agar dilution method; assay type: functional; summary of the method: as §1
Clostridium cadaveris = assay: Antimicrobial activity against Clostridium cadaveris isolated from intra-abdominal infection and pelvic inflammatory disease patients after 48 hrs by agar dilution method; assay type: functional; summary of the method: as §1
Anaerococcus prevotii = assay: Antimicrobial activity against Anaerococcus prevotii isolated from intra-abdominal infection and pelvic inflammatory disease patients after 48 hrs by agar dilution method; assay type: functional; summary of the method: as §1
[9] = system: Bacteroides thetaiotaomicron; assay: Antimicrobial activity against beta lactamase-positive Bacteroides thetaiotaomicron isolated from intra-abdominal infection and pelvic inflammatory disease patients after 48 hrs by agar dilution method; assay type: functional; summary of the method: as §1
Clostridium perfringens [10] = assay: Bactericidal activity against Clostridium perfringens isolated from intra-abdominal infection and pelvic inflammatory disease patients assessed as bacterial killing at 2 times MIC after 48 hrs by time kill analysis; assay type: functional
Summary of the method: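 Time-kill in prereduced brucella broth with 5% laked horse blood cells, hemin and vitamin K1. […] Viable counts taken at 6, 12, 24 and 48 h, plates incubated 48 h anaerobically. Kill scored as 90%, 99% or 99.9%; 99.9% defines bactericidal.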

Bacteroides ovatus = assay: Antimicrobial activity against beta lactamase-positive Bacteroides ovatus isolated from intra-abdominal infection and pelvic inflammatory disease patients after 48 hrs by agar dilution method; assay type: functional; summary of the method: as §1
[11] = system: Paeniclostridium sordellii; assay: Antimicrobial activity against Clostridium sordellii isolated from intra-abdominal infection and pelvic inflammatory disease patients after 48 hrs by agar dilution method; assay type: functional; conditions: Paraclostridium sordellii; summary of the method: as §1
[Clostridium] innocuum = Antimicrobial activity against Clostridium innocuum isolated from intra-abdominal infection and pelvic inflammatory disease patients after 48 hrs by agar dilution method; assay type: functional; summary of the method: as §1
Clostridioides difficile [12] = assay: Bactericidal activity against Clostridium difficile isolated from intra-abdominal infection and pelvic inflammatory disease patients assessed as bacterial killing at MIC after 24 hrs by time kill analysis; assay type: functional; summary of the method: as §3
Finegoldia magna [13] = assay: Bactericidal activity against beta lactamase-positive Finegoldia magna isolated from intra-abdominal infection and pelvic inflammatory disease patients assessed as bacterial killing at MIC after 24 hrs by time kill analysis; assay type: functional
Summary of the method: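 Anaerobic macrodilution time-kill. Inoculum from brucella blood plates, prepared and diluted in prereduced brucella broth inside the anaerobe chamber. Final 10^6 to 10^7 CFU/ml in prereduced brucella broth with 5% laked horse blood cells, 5 μg/ml hemin and 1 μg/ml vitamin K1. […] Shaken at 35°C for 48 h. Viable counts taken at 6, 12, 24 and 48 h. 99.9% kill taken as bactericidal.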

Clostridium perfringens [14] = assay: Antimicrobial activity against Clostridium perfringens isolated from intra-abdominal infection and pelvic inflammatory disease patients after 48 hrs by time kill analysis; assay type: functional
Summary of the method: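 Macrodilution in prereduced brucella broth with 5% laked horse blood cells, 5 μg/ml hemin and 1 μg/ml vitamin K1. Final inoculum 10^6 to 10^7 CFU/ml, prepared inside the anaerobe chamber. Vials incubated 48 h at 35°C in a shaking water bath. MIC read by inspecting the time-kill tubes, alongside an antibiotic-free growth control.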

Bacteroides fragilis = assay: Bactericidal activity against beta lactamase-positive Bacteroides fragilis isolated from intra-abdominal infection and pelvic inflammatory disease patients assessed as bacterial killing at 2 times MIC after 48 hrs by time kill analysis; assay type: functional; summary of the method: as §3

## C[C@@H](O)[C@H]1C(=O)N2C(C(=O)O)=C(S[C@@H]3CN[C@H](C(=O)Nc4cccc(C(=O)O)c4)C3)[C@H](C)[C@H]12
Prevotella nigrescens
  MIC50: 0.03 µg/mL (≈ 0.0631 µM)
  MIC90: 0.06 µg/mL (≈ 0.126 µM)
Clostridium perfringens [1]
  MIC50: 0.06 µg/mL (≈ 0.126 µM)
  MIC90: 0.125 µg/mL (≈ 0.263 µM)
Fusobacterium nucleatum
  MIC: 0.008 µg/mL (≈ 0.0168 µM)
Prevotella bivia
  MIC50: 0.25 µg/mL (≈ 0.526 µM)
  MIC90: 0.25 µg/mL (≈ 0.526 µM)
Clostridioides difficile [2]
  Activity: inactive
Finegoldia magna [3]
  Activity: inactive
Thomasclavelia ramosa
  MIC: 1 µg/mL (≈ 2.1 µM)
  MIC50: 1 µg/mL (≈ 2.1 µM)
Prevotella intermedia [4]
  MIC50: 0.03 µg/mL (≈ 0.0631 µM)
  MIC90: 0.25 µg/mL (≈ 0.526 µM)
[5]
  MIC: 1 µg/mL (≈ 2.1 µM)
[6]
  MIC: ≤ 0.016 µg/mL
  MIC50: ≤ 0.016 µg/mL
  MIC90: 0.06 µg/mL (≈ 0.126 µM)
Phocaeicola vulgatus
  MIC50: 0.125 µg/mL (≈ 0.263 µM)
  MIC90: 2 µg/mL (≈ 4.21 µM)
Porphyromonas gingivalis
  MIC: ≤ 0.016 µg/mL
Prevotella intermedia [7]
  MIC: 0.03 µg/mL (≈ 0.0631 µM)
Fusobacterium varium
  MIC: 0.06 µg/mL (≈ 0.126 µM)
  MIC50: 0.06 µg/mL (≈ 0.126 µM)
  MIC90: 0.125 µg/mL (≈ 0.263 µM)
[8]
  MIC: 0.125 µg/mL (≈ 0.263 µM)
Clostridium cadaveris
  MIC: ≤ 0.016 µg/mL
Anaerococcus prevotii
  MIC: ≤ 0.016 µg/mL
[9]
  MIC: 0.5 µg/mL (≈ 1.05 µM)
  MIC50: 0.5 µg/mL (≈ 1.05 µM)
  MIC90: 1 µg/mL (≈ 2.1 µM)
Clostridium perfringens [10]
  Activity: 99%
Bacteroides ovatus
  MIC: 0.5 µg/mL (≈ 1.05 µM)
  MIC50: 0.5 µg/mL (≈ 1.05 µM)
  MIC90: 2 µg/mL (≈ 4.21 µM)
[11]
  MIC: 0.03 µg/mL (≈ 0.0631 µM)
[Clostridium] innocuum
  MIC: 2 µg/mL (≈ 4.21 µM)
  MIC50: 2 µg/mL (≈ 4.21 µM)
Clostridioides difficile [12]
  Activity: 90%
Finegoldia magna [13]
  Activity: 90%
Clostridium perfringens [14]
  MIC: 0.125 µg/mL (≈ 0.263 µM)
Bacteroides fragilis
  Activity: 99%
